Molecules are shown by their SMILES. Several values for one entry are separate records, joined by “and”; a condition that tells them apart may be missing. Identical values can stand only once.

Experimental findings from ChEMBL document CHEMBL1125615, “A highly specific aldose reductase inhibitor, ethyl 1-benzyl-3-hydroxy-2(5H)-oxopyrrole-4-carboxylate, and its congeners” (J Med Chem, 1991) are described below.

Data set [1] addresses T1, Aldo-keto reductase family 1 member B1 (Homo sapiens, UniProt P15121). Kind of data set: Inhibitory activity measured in vitro against human placental aldose reductase at a concentration of 10e-5 M.
The target in data set [2] is T1, Aldo-keto reductase family 1 member B1. Kind of data set: In vitro inhibition of human placental aldose reductase. The method, boiled down:
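Human placental aldose reductase, partly purified (placentae homogenized in 0.1 M K phosphate pH 7.0 with 5 mM 2-mercaptoethanol, spun 33000g, peak fractions pooled). Assay in 50 mM K phosphate pH 7.1 with 0.4 M ammonium sulfate, 0.067 mM NADPH, 1.0 mM DL-glyceraldehyde; enzyme set to 4 milliunits; NADPH oxidation at 340 nm, 25 °C, 10 min. IC50 by log linear regression.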

A short description of data set [3]: Physicochemical property was determined. It counts as ADME.
In data set [4] the target is T2, Aldo-keto reductase family 1 member B1 (Rattus norvegicus, UniProt P07943). Kind of data set: (§1) Inhibitory activity measured against rat lens aldose reductase using 3-pyridinecarboxaldehyde as substrate.
Data set [5] has as its target T3, Aldo-keto reductase family 1 member A1 (Sus scrofa, UniProt P50578).
T3 sequence (P50578 whole entry): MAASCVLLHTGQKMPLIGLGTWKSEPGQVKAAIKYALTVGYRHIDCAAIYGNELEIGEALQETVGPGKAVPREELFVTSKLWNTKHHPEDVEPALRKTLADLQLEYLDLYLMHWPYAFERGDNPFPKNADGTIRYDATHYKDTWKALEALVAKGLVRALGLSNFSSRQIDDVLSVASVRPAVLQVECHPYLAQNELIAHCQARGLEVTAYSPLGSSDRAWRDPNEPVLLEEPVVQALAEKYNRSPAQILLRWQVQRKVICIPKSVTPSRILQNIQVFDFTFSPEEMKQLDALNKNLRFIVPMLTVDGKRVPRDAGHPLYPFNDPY
Kind of data set: (§2) Selectivity ratio measured as the IC50 ratio of aldehyde/aldose reductase values.

A short description of data set [6]: Inhibitory activity measured against pig kidney aldehyde reductase using 3-pyridinecarboxaldehyde as substrate. The method, boiled down: (§3)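 Purified rat lens aldose reductase and homogeneous pig kidney aldehyde reductase, assayed in 50 mM K phosphate pH 7.0 with 0.1 mM NADPH and 5 mM 3-pyridinecarboxaldehyde; substrate-started, NADPH loss at 340 nm over 12 min, 25 °C. IC50 by log linear regression; selectivity = aldehyde IC50 / aldose IC50.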

Data set [7] addresses T4, Aldo-keto reductase family 1 member A1 (Sus scrofa) (UniProt P50578).
T4 sequence (whole entry): T3 sequence (P50578 whole entry)
Kind of data set: Inhibitory activity measured against pig kidney aldehyde reductase using 3-pyridinecarboxaldehyde as substrate at 2e-4. To be noted: concentration not given here. The gist of the method:
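Pig kidney aldehyde reductase, purified to homogeneity, was tested at 2 × 10^-4 M inhibitor in 50 mM potassium phosphate pH 7.0 with 0.1 mM NADPH and 5 mM 3-pyridinecarboxaldehyde. The reaction was started with substrate, and NADPH loss was read at 340 nm for 12 min at 25 °C. The value is percent inhibition.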

Data set [8] can be described thus: as §2. The method, boiled down: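 Ratio of the pig kidney aldehyde reductase IC50 to the rat lens aldose reductase IC50. Both purified enzymes were assayed in 50 mM potassium phosphate pH 7.0 with 0.1 mM NADPH and 5 mM 3-pyridinecarboxaldehyde, started with substrate, reading NADPH loss at 340 nm for 12 min at 25 °C. IC50s came from log-linear regression.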
The species entered for data set [9] is Rattus norvegicus. Kind of data set: Percent inhibition of sorbitol accumulation in rat sciatic nerve was measured. The format is functional. The method, boiled down: (§4)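 Streptozotocin 85 mg/kg i.v. at 0 h to induce diabetes in rats; compound 100 mg/kg orally at 4, 7 and 24 h; killed at 27 h. Sorbitol in sciatic nerve or lens compared with untreated diabetic rats, n = 6 per group; Student's t test.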

Data set [10] in a line: as §1. The method, boiled down: as §3
The target in data set [11] is T2, Aldo-keto reductase family 1 member B1. Kind of data set: Inhibition of rat lens aldose reductase was measured.
The nature of data set [12]: Physicochemical property was determined; b=could not be measured. It counts as ADME.
Data set [13] is filed under the species Rattus norvegicus. Nature of the data set: Percent inhibition of sorbitol accumulation in rat lens was measured. The format is functional, Lens of camera-type eye. The method, boiled down: as §4

Regarding `CC(C)(C)OC(=O)C1=C(O)C(=O)N(Cc2ccccc2)C1`, the inhibition (commonly how much of the control response was suppressed) in [1] was 27%.

In the case of `CCCOC(=O)C1=C(O)C(=O)N(Cc2ccccc2)C1`, the IC50 (usually the concentration at which inhibition is half-maximal) in data set [2] is 1900 nM.

In the case of `CCOC(=O)C1=C(O)C(=O)N(Cc2ccco2)C1`, half-maximal inhibition in data set [2] (IC50) was put at 3300 nM.

With `CCOC(=O)C1=C(O)C(=O)N([C@H](C)c2ccccc2)C1`, the IC50 in data set [2] came out at 840 nM.

In the case of `CCOC(=O)C1=C(O)C(=O)N(Cc2ccc(Cl)cc2)C1`, the IC50 in data set [2] was found to be 310 nM.

Compound `CCOC(=O)C1=C(O)C(=O)N(C2c3ccccc3-c3ccccc32)C1` yielded an IC50 in data set [2] of 300 nM.

As to `CSC1CN(Cc2ccccc2)C(=O)C1=O` (configuration not stated), the pKa (usually the negative logarithm of the acid dissociation constant) in data set [3] was found to be 7.3.

In the case of `CCCC(CCC)C(=O)O` [VALPROATE SODIUM], the IC50 was 380000 nM in data set [4] and 89000 nM in [5]. Besides, the Selectivity ratio in [6] is 0.2.

The compound `CCOC(=O)C1=C(O)C(=O)N(c2cccc3ccccc23)C1` came in with an inhibition in data set [1] of 36%.

In data set [1], `CCOC(=O)C1=C(O)C(=O)N(c2ccccc2)C1` showed an inhibition of 28%.

Regarding `CCOC(=O)C1=C(O)C(=O)N(Cc2cccs2)C1`, it took 380 nM to reach half-maximal inhibition in data set [2] (IC50).

Consider `CCOC(=O)C1=C(O)C(=O)N(Cc2ccc(OC)cc2)C1`, for which, in data set [2], the IC50 was determined as 410 nM.

Consider `COc1ccc2c(C(=S)N(C)CC(=O)O)cccc2c1C(F)(F)F` [TOLRESTAT], for which, in [4], the IC50 was 29 nM.

`CCOC(=O)C1C(=O)C(=O)NC12CCOc1ccc(F)cc12` (configuration not stated) gave an IC50 in data set [4] of 910 nM. Further, the inhibition in data set [7] turned out to be 11%. The Selectivity ratio in data set [8] is greater than 200.

`CCOC(=O)C1=C(O)C(=O)N(Cc2ccc(Br)cc2)C1` came in with an IC50 in [2] of 500 nM.

On to `CCOC(=O)C1=C(O)C(=O)N(Cc2ccc(Cl)c(Cl)c2)C1`, for which the IC50 in data set [2] came to 240 nM.

Take `COC(=O)C1=C(O)C(=O)N(Cc2ccccc2)C1`: half-maximal inhibition in data set [2] (IC50) required 2600 nM.

`O=C1NC(=O)C2(N1)c1ccccc1-c1ccc(F)cc12` (configuration not stated) [ALCONIL]: the figures for the IC50 in data set [4] and in [5] were 300 nM and 27 nM, respectively. Further, the Selectivity ratio in data set [6] amounted to 0.1.

Regarding `CCOC(=O)C1=C(O)C(=O)N(Cc2ccncc2)C1`, the IC50 in [2] worked out at 200 nM; in data set [11], 110 nM. Besides, the inhibition in data set [7] is 9%. Moreover, the Inhibition (commonly the drop in the measured response relative to a control, in per cent) in the data set filed under Rattus norvegicus [9] stood at 28%. The Selectivity ratio in data set [10] is greater than 1800.

Turning to `O=C1CCN(Cc2ccccc2)C1=O`, the pKa result in data set [12] is on record as “Could not be measured”.

Turning to `CCOC(=O)C1=C(O)C(=O)N(CC2CCCCC2)C1`, the inhibition in [1] amounted to 64%.

For the compound `CCOC(=O)C1=C(O)C(=O)N(Cc2cccc3ccccc23)C1`, in [2], 2300 nM corresponded to half-maximal inhibition (IC50).

On to `CC1CN(Cc2ccccc2)C(=O)C1=O` (configuration not stated), for which the pKa in data set [3] is 10.6.

For the compound `CS(=O)(=O)C1CN(Cc2ccccc2)C(=O)C1=O` (configuration not stated), in data set [3], the pKa is 5.1.

For `CCOC(=O)C1=C(O)C(=O)N(C2CCCCC2)C1`, the inhibition in data set [1] worked out at 22%.

Take `CCOC(=O)C1=C(O)C(=O)N(Cc2ccccn2)C1`: the IC50 in [2] is 440 nM.

As for `CCOC(=O)C1=C(O)C(=O)N(Cc2ccccc2Cl)C1`, the IC50 in data set [2] was 2300 nM.

In data set [2], `CCOC(=O)C1=C(O)C(=O)N(CCc2ccccc2)C1` yielded a 50% inhibitory concentration (IC50) of 2500 nM.

In [1], `CC(C)(C)OC(=O)C1=C(O)C(=O)N(Cc2cccs2)C1` gave an inhibition of 9%. The Inhibition in the data set listed under Rattus norvegicus [13] was 36%; in the data set filed under Rattus norvegicus [9] it was 37%.

On to `CC1(S(=O)(=O)O)CC(=O)c2ccccc2C1=O` (configuration not stated) [MENADIONE SULFUROUS ACID], for which the IC50 in data set [4] amounted to 82000 nM; in data set [5] it was 490000 nM. Also, in data set [6], the Selectivity ratio is 6.

Take `CCOC(=O)C1=C(O)C(=O)N([C@@H](C)c2ccccc2)C1`: the IC50 in [2] came out at 1200 nM.

With `CCOC(=O)C1=C(O)C(=O)N(Cc2ccccc2)C1`, the IC50 in data set [2] was determined as 260 nM. In addition, the inhibition in data set [7] was 2%. In addition, the Inhibition in the data set filed under Rattus norvegicus [9] is 51% and 42%.

For `O=C(O)Cc1nn(Cc2ccc(Br)cc2F)c(=O)c2ccccc12` [PONALRESTAT], the results for the IC50 in [4] and in data set [5] were 28 nM and 2000 nM, respectively. Also, the Selectivity ratio in data set [6] came out at 71.4.

Take `CC(/C=C1\SC(=S)N(CC(=O)O)C1=O)=C\c1ccccc1`: the concentration for half-maximal inhibition (IC50) in data set [5] is 1500 nM.
